In ChEMBL document CHEMBL1158362, “4-Phenoxybutoxy-substituted heterocycles--a structure-activity relationship study of blockers of the lymphocyte potassium channel Kv1.3” (Eur J Med Chem, 2009):

Columns and labels:
[1] = molecular target: Potassium voltage-gated channel subfamily A member 5 (Homo sapiens) (UniProt P22460); assay: Inhibition of Kv1.5 potassium channel by whole cell patch clamp
Method in brief: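 Currents were recorded by whole-cell patch clamp from MEL-C88 cells. Each compound was tested three times at 4–5 concentrations, each experiment on a different cell. IC50 came from a Hill-equation fit of the reduction in area under the current curve.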

[2] = Selectivity for Kv1.3 potassium channel over Kv1.5 potassium channel
[3] = molecular target: Potassium voltage-gated channel subfamily A member 3 (Homo sapiens, UniProt P22001); assay: Inhibition of Kv1.3 potassium channel expressed in mouse L929 cells by whole cell patch clamp; assay type: cell-based
Method in brief: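 Currents were evoked by 500 ms pulses to 40 mV every 45 s. Each compound was run three times at 4–5 concentrations, each on a different cell. IC50 came from a Hill fit of the reduction in area under the current curve.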

[4] = Half life in po dosed rat; assay type: ADME, organism-based; settings: in vivo
[5] = Half life in po dosed rhesus monkey; assay type: ADME, organism-based, Macaca mulatta; settings: in vivo

Potassium voltage-gated channel subfamily A member 5 (Homo sapiens), sequence (P22460 whole entry): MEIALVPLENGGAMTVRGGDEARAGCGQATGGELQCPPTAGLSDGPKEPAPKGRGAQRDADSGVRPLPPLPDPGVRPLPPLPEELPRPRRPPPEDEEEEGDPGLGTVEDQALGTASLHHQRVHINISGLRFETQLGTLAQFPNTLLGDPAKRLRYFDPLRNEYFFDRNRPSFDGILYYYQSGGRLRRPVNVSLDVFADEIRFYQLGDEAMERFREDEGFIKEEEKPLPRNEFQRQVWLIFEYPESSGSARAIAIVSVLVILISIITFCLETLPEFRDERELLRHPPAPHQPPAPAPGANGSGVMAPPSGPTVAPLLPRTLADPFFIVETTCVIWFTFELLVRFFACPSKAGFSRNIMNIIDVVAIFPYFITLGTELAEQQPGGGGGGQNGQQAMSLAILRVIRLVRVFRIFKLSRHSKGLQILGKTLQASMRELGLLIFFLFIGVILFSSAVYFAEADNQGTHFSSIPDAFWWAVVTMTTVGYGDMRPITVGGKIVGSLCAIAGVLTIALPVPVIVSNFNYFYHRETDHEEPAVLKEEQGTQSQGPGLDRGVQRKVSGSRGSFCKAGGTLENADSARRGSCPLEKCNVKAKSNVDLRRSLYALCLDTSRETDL
Potassium voltage-gated channel subfamily A member 3, sequence (P22001 whole entry): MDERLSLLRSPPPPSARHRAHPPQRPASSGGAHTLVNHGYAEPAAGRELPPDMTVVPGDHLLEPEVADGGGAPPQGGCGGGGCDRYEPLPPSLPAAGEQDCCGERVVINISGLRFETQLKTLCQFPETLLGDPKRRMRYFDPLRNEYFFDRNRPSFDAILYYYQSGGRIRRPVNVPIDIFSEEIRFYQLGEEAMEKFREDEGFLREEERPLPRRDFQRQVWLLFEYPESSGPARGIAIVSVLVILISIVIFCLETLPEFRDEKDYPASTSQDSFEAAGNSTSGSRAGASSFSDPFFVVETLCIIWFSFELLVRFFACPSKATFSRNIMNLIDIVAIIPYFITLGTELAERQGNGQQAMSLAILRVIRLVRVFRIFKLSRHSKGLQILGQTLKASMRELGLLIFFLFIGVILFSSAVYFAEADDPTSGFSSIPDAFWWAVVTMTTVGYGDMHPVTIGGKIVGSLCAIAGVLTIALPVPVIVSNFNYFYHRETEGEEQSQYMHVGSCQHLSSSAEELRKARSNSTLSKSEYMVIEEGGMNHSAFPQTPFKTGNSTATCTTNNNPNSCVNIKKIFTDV

Row | Compound | IC50 [1] [nM] | Ratio IC50 (Kv1.5/Kv1.3) [2] | IC50 [3] [nM] | half-life [4] [h] | half-life [5] [h]
1 | COc1cc2nc3occc3c(OCCCCOc3ccccc3)c2cc1OC | 480 | 3.2 | 150 |  | 
2 | COc1c2ccoc2cc2oc(=O)ccc12 [BERGAPTEN] | 177000 | 1.75 | 101000 |  | 
3 | O=c1c(OCCCCOc2ccccc2)c(-c2ccccc2)oc2ccccc12 | 10000 | 10 | 1000 |  | 
4 | O=c1cc(OCCCCOc2ccccc2)c2ccccc2o1 | 1500 | 1.69 | 890 |  | 
5 | COc1cccc2c(=O)c3ccccc3n(CCCCOc3ccccc3)c12 | 450 | 2.73 | 165 |  | 
6 | O=c1c2ccccc2n(CCCCOc2ccccc2)c2occc12 | 2000 | 2 | 1000 |  | 
7 | Cn1c(=O)cc(OCCCCOc2ccccc2)c2ccccc21 | 1500 |  | 670 |  | 
8 | O=c1ccc2c(OCCCCOc3ccccc3)c3ccoc3cc2o1 | 45 |  |  | 3 | 6.7
9 | c1ccc(OCCCCOc2cccc3ccccc23)cc1 |  |  | 15000 |  | 
10 | c1ccc(OCCCCOc2ccnc3ccccc23)cc1 | 3500 | < 0.35 | > 10000 |  | 
11 | c1ccc(OCCCCOc2c3ccccc3nc3occc23)cc1 | 2000 | 2 | 1000 |  | 
12 | O=c1ccc2c(OCCCCOc3ccccc3)cccc2o1 | 520 | 3.47 | 150 |  | 
13 | COc1c2occc2c(OCCCCOc2ccccc2)c2c(=O)cc(C)oc12 | 2500 | 1.67 | 1500 |  | 
14 | O=c1ccc2cc3ccoc3c(OCCCCOc3ccccc3)c2o1 | 1000 |  | 1000 |  | 
15 | c1ccc(OCCCCOc2ncnc3ccccc23)cc1 | 25000 |  |  |  | 
16 | COc1c2occc2c(OC)c2c(OCCCCOc3ccccc3)cc(=O)oc12 | 850 | 1.89 | 450 |  | 
17 | S=c1ccc2c(OCCCCOc3ccccc3)c3ccoc3cc2o1 | 380 | 22 | 17 |  | 
18 | c1ccc(OCCCCOc2cccc3occc23)cc1 | 1000 |  | 650 |  | 
19 | O=c1ccoc2cc3occc3c(OCCCCOc3ccccc3)c12 | 200 |  | 170 |  | 
20 | O=C1c2ccccc2C(=O)c2c(OCCCCOc3ccccc3)cccc21 | 10000 | 1.43 | 7000 |  | 
21 | Cc1cc(=O)c2c(OCCCCOc3ccccc3)c3ccoc3cc2o1 | 310 | 1.33 | 233 |  | 
22 | COc1c2ccoc2c(OCCCCOc2ccccc2)c2oc(=O)cc(C)c12 | 280 | 0.88 | 318 |  | 
23 | c1ccc(OCCCCOc2ccccc2)cc1 |  |  | 20000 |  | 
24 | c1ccc(OCCCCOC2c3ccccc3Oc3ccccc32)cc1 | 15000 |  | 12000 |  | 
